Source: ChEMBL document CHEMBL1141824, “The antiproliferative effect of acridone alkaloids on several cancer cell lines” (J Nat Prod, 1999)

Key:
Type in all cases: functional, cell-based
A549 = assay: Antiproliferative activity against human A549 cells after 3 days by alamar blue assay; settings: A549, 72 h
In short: (§1)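 Cells kept in DMEM with 10% heat-inactivated FBS. 2×10^3 cells per well were grown 24 h, then an equal volume of medium with serial sample dilutions was added (DMSO ≤0.4%). After 3 days, alamar Blue was added for 6 h. Proliferation was taken as blank-corrected (A570−A595) as % of untreated growth control. Triplicates.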

B16 = assay: Antiproliferative activity against mouse B16 cells after 3 days by alamar blue assay; settings: B16, 72 h; in short: as §1
CCRF-HSB-2 = assay: Antiproliferative activity against human CCRF-HSB-2 cells after 3 days by alamar blue assay; settings: CCRF-HSB-2, 72 h
In short: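 Suspension line maintained in RPMI1640 with 10% FBS. 10⁴ cells per well were preincubated 24 h, then mixed with an equal volume of serially diluted samples (DMSO up to 0.4%) and exposed for 3 days. Staining was alamar Blue for 24 h. Growth was expressed as % of untreated control from blank-subtracted A570−A595. Triplicate points.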

TGBC11TKB = assay: Antiproliferative activity against human TGBC11TKB cells after 3 days by alamar blue assay; settings: 72 h
In short: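 TGBC11TKB, a lymph-node-metastasized gastric cancer line, was grown in DMEM with 5% FBS. 2×10^3 cells per well were plated, grown 24 h, then given medium with serial dilutions (final DMSO ≤0.4%) for 3 days. alamar Blue was then added for 6 h. Read-out was blank-corrected A570−A595 as % of untreated control, in triplicate.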

Compound	IC50 (A549)	IC50 (B16)	IC50 (CCRF-HSB-2)	IC50 (TGBC11TKB)
COc1cc(O)c2c(=O)c3cccc(O)c3n(C)c2c1OC [CITRUSININE-I]	> 40 µM	> 40 µM	> 40 µM	> 40 µM
CC1(C)C=Cc2c(cc(O)c3c(=O)c4ccccc4[nH]c23)O1	6.37 µM	5.05 µM	3.1 µM	2.07 µM
CC(C)=CCc1c(O)cc(O)c2c(=O)c3ccccc3n(C)c12 [GLYCOCITRINE II]	> 40 µM	> 40 µM	> 40 µM	> 40 µM
Cn1c2c(O)cccc2c(=O)c2c(O)cc3c(c21)C=CC(C)(C)O3	> 40 µM	> 40 µM	23.6 µM	16.2 µM
CC(C)=CCc1c2c(c3c(c1O)c(=O)c1ccccc1n3C)C=CC(C)(C)O2	> 40 µM	> 40 µM	> 40 µM	> 40 µM
COc1ccc2c(=O)c3c(O)cc4c(c3n(C)c2c1OC)C=CC(C)(C)O4 [CITRACRIDONE II]	> 40 µM	> 40 µM	> 40 µM	> 40 µM
COc1c(O)ccc2c(=O)c3c(O)cc4c(c3n(C)c12)C=CC(C)(C)O4 [CITRACRIDONE I]	> 40 µM	> 40 µM	> 40 µM	> 40 µM
COc1cc(O)c2c(=O)c3ccc(OC)c(O)c3n(C)c2c1 [GRANDISINE I]	24.4 µM	> 40 µM	29.2 µM	19.3 µM
CC1(C)C=Cc2c(cc(O)c3c(=O)c4cccc(O)c4[nH]c23)O1 [ATOLAPHYLLIDINE]	6.98 µM	5.58 µM	4.65 µM	2.83 µM
CC(C)=CCc1c2c(c3c(c1O)c(=O)c1cccc(O)c1n3C)C=CC(C)(C)O2	9.37 µM	8.04 µM	5.41 µM	2.13 µM

Continued, in another order:

IC50 (A549)	IC50 (B16)	IC50 (CCRF-HSB-2)	Compound	IC50 (TGBC11TKB)
> 40 µM	> 40 µM	> 40 µM	COc1cc(O)c2c(=O)c3cccc(O)c3n(C)c2c1CC=C(C)C [GLYCOCITRINE I]	> 40 µM
> 40 µM	> 40 µM	> 40 µM	COc1cc2c(c3[nH]c4ccccc4c(=O)c13)C=CC(C)(C)O2	> 40 µM
6.26 µM	4.63 µM	2.5 µM	CC(C)=CCc1c2c(c3[nH]c4c(O)cccc4c(=O)c3c1O)C=CC(C)(C)O2 [ATALAPHYLLININE]	1.43 µM
> 40 µM	> 40 µM	> 40 µM	COc1cc(O)c2c(=O)c3ccc(O)c(OC)c3n(C)c2c1 [CITPRESSINE II]	> 40 µM
> 40 µM	> 40 µM	> 40 µM	Cn1c2ccccc2c(=O)c2c(O)cc3c(c21)C=CC(C)(C)O3 [NORACRONYCINE]	> 40 µM
